The list is not random: actives were taken first. Their share in the collection is about 2.5%.
Her2 expr inh = inhibitors of human Her2 kinase expression; P04626; SKBR-3 HER2 protein level, AlphaScreen, 18-24 h; hits give low values; HER2 level % of control, % at 10 µM; hit rate 0.69% among 65,000; AID 645;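 active = HER2 level under 5% of the carrier-only control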;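 note: 100% = DMSO carrier and 0% = 500 nM PU-H71 HSP90 inhibitor; lower value means stronger loss of Her2 protein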
JNK3 inh = blocks human JNK3 kinase activity; P53779; purified JNK3 kinase activity, HTS; inhibition, % at 8 µM; hit rate 0.61% among 60,000; in the data active = inhibition above about 17%;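 note: 0% = DMSO and 100% = reference inhibitor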
Hsp90 inh = displaces geldanamycin probe from tumor Hsp90. P07900. NCI-N417 lysate Hsp90, Cy3B-geldanamycin FP displacement. inhibition, % at 30 µM. hit rate 0.35% among 64,000;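 active = inhibition above 50%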;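 note: 0% = tracer plus lysate wells and 100% = tracer alone without lysate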
HEK293 NFkB inh = lowers PMA/ionomycin-induced NF-kB signal in HEK293 cells. HEK-293 NF-kB luciferase reporter, luminescence. inhibition, % at 3 µM. hit rate 0.21% among 62,000. AID 465;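 active = inhibition above the mean of all tested compounds plus 3 SD, cut at about 40% in these data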;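 note: 0% = stimulated DMSO wells and 100% = 10 µM reference inhibitor 5653914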
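Timing: 1 h pretreatment, 16 h stimulation, 37 °C; system: HEK-293 cells with stable firefly luciferase reporter driven by four HIV NF-kB elements; doses: 3 µM once, 0.30% DMSO; measured by: luciferase luminescence; control set: DMSO and 10 µM reference inhibitor; repeats: single test; reagent: PMA plus ionomycin mix as NF-kB-activating stimulus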
Jurkat tox 60K = cytotoxic compounds reducing Jurkat cell viability. AID 463. Jurkat E6.1 viability, ATP luminescence, 48 h. hit rate 1.2% among 56,000. inhibition, % at 4 µM;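 active = inhibition above the mean inhibition of all tested compounds plus 3 SD, cut at about 28% in these data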
AP complement = alternative pathway complement inhibition, orthogonal assay | Human serum alternative complement pathway, LPS-coated ELISA, C3 deposition; tested in compound mixtures | inhibition, % at 5 µM | hit rate 0.08% among 62,000 | AID 1235;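 active = inhibition above 30% in each of the two pooled mixtures holding the compound, so the lower value exceeds 30%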;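 note: 0% = serum in Mg-EGTA without compound and 100% = EDTA serum blank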
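Test system – human serum alternative complement pathway, C3 deposition on LPS-coated wells · Buffer or medium – diluted human serum in Mg2+-EGTA GVB++ · Compound dosing – 5 µM each compound, pools of ten, 50 µM per pool · Schedule – 1 h serum-compound exposure at 37 °C · Measured by – Anti-C3 ELISA, OD 450 nm · Read-out basis – percent inhibition of C3 deposition onto LPS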
Starred values were filed as active, the others as inactive.

How did CCc1nnc(NC(=O)C2CCN(C(=O)NC3CCCCC3)CC2)s1 do in these assays?
Her2 expr inh: 91; JNK3 inh: 2; Hsp90 inh: 0; HEK293 NFkB inh: 6; Jurkat tox 60K: -5; AP complement: 34*

Results for COc1ccc(S(=O)(=O)Nc2ccc3c(c2)OCO3)cc1OC ?
Her2 expr inh: 88; JNK3 inh: -3; Hsp90 inh: 51*; HEK293 NFkB inh: 12; Jurkat tox 60K: 1; AP complement: 9

What do the screens show for `CCc1ccc(C2CC(=O)N3CN(c4ccccc4)CSC3=C2C#N)cc1` (stereo unspecified)?
Her2 expr inh: -18*; JNK3 inh: 0; Hsp90 inh: -1; HEK293 NFkB inh: 12; Jurkat tox 60K: 0; AP complement: 8

What do the screens show for `Cc1c(Br)cc(C(=O)NCc2ccco2)c(C)c1C`?
Her2 expr inh: 105; JNK3 inh: -2; Hsp90 inh: 3; HEK293 NFkB inh: 6; Jurkat tox 60K: -1; AP complement: -8

How did CCOc1ccc(C2CC(=O)NC3=C2C(=O)CCC3)cc1 (stereo unspecified) do in these assays?
Her2 expr inh: 92; JNK3 inh: 45*; Hsp90 inh: 1; HEK293 NFkB inh: 8; Jurkat tox 60K: 2; AP complement: -2

What do the screens show for `C=CCNC(=O)CN(c1cccc(Br)c1)S(C)(=O)=O`?
Her2 expr inh: 97; JNK3 inh: -6; Hsp90 inh: 88*; HEK293 NFkB inh: 7; Jurkat tox 60K: 0; AP complement: 12

What do the screens show for `CCOC(=O)c1c(C)[nH]c(C(=O)OC/C(O)=C(\C#N)c2nc3ccccc3[nH]2)c1C`?
Her2 expr inh: -3.7*; JNK3 inh: -6; Hsp90 inh: -12; HEK293 NFkB inh: -3; Jurkat tox 60K: -3; AP complement: 10

What do the screens show for `Cc1onc(-c2ccccc2)c1C(=O)Nc1sc2c(c1C#N)CCC2`?
Her2 expr inh: 68; JNK3 inh: -4; HEK293 NFkB inh: 8; Jurkat tox 60K: 49*; AP complement: -2

How did O=C(CSc1nc(-c2ccco2)cc(C(F)(F)F)n1)Nc1ccc2c(c1)OCO2 do in these assays?
Her2 expr inh: 70; JNK3 inh: 7; Hsp90 inh: 5; HEK293 NFkB inh: 16; Jurkat tox 60K: 29*

What do the screens show for `CCCn1c(=O)c2[nH]c(-c3ccc(S(=O)(=O)O)cc3)nc2n(CCC)c1=O`?
Hsp90 inh: -2

Results for CCN(C1CCCCC1)S(=O)(=O)c1ccc(S(=O)(=O)NCc2ccncc2)cc1 ?
Her2 expr inh: 48; JNK3 inh: 0; Hsp90 inh: 0; HEK293 NFkB inh: 35; Jurkat tox 60K: 69*; AP complement: -1

How did Cc1ccc(N2C(=O)c3oc4ccccc4c(=O)c3C2c2cccc(O)c2)nc1 (stereo unspecified) do in these assays?
Her2 expr inh: 65; JNK3 inh: 7; Hsp90 inh: 1; HEK293 NFkB inh: -5; Jurkat tox 60K: -6; AP complement: 13

Results for CCOC(=O)c1cnc2c(cnn2CC)c1NN=C(C)C ?
Hsp90 inh: 0

What do the screens show for `O=C(Nc1cccc2cccnc12)c1sc2cc(Cl)ccc2c1Cl`?
Hsp90 inh: -2

How did Cc1ccc(CSC2=NCCN2C(=O)C2CC2)cc1 do in these assays?
Her2 expr inh: 86; JNK3 inh: 2; Hsp90 inh: -1; HEK293 NFkB inh: 11; Jurkat tox 60K: -2; AP complement: 5

How did CCc1cc(=O)oc2cc(OC(C)C(=O)O)c(Cl)cc12 (stereo unspecified) do in these assays?
Her2 expr inh: 90; JNK3 inh: -2; Hsp90 inh: 0; HEK293 NFkB inh: 10; Jurkat tox 60K: 2; AP complement: -6

What do the screens show for `CCCCCn1c(CN2CCCCC2CC)nc2c1c(=O)n(C)c(=O)n2C` (stereo unspecified)?
Her2 expr inh: -17*; JNK3 inh: 0; Hsp90 inh: 0; HEK293 NFkB inh: 15; Jurkat tox 60K: 4; AP complement: 13

How did COC(=O)COc1ccc(S(=O)(=O)Nc2ccc3c(c2)OCO3)cc1Cl do in these assays?
Her2 expr inh: 96; JNK3 inh: 3; Hsp90 inh: 13; HEK293 NFkB inh: 18; Jurkat tox 60K: 1; AP complement: 7

What do the screens show for `CCCCOc1ccccc1NC(=O)Cn1c(-c2nonc2N)nc2ccccc21`?
Her2 expr inh: 87; JNK3 inh: 0; Hsp90 inh: 1; HEK293 NFkB inh: 38; Jurkat tox 60K: 33*; AP complement: 6

Compound activity from PubChem.
